# Sampled rows, rich in hits. Any-hit rate of the full collection: about 3%.
# HIF act: HIF pathway transcriptional activation; U2OS HRE-luciferase reporter, luminescence; normalized: DMSO 0%, desferrioxamine 100%; activation, % at 7.5 µM (by protocol); hit rate 0.32% among 300,000;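 active = mean activation of at least 10% of the iron chelator positive control signal, with at least half of replicates also reaching 10%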
# T cruzi repl: blocks replication of Trypanosoma cruzi; hit rate 1.4% among 300,000; inhibition, % (test concentration not listed); T. cruzi beta-gal in NIH3T3, luminescence, 90 h;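 active = mean inhibition across valid replicates above about 55%, limit read from the data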;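 also: signal also drops with host cell toxicity which is not excluded here; higher percent means less beta-gal luminescence so fewer parasites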
#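 Material: NIH/3T3 host cells with β-galactosidase reporter T. cruzi; Input: 5,000 host fibroblasts per well; Medium: DMEM, 2% fetal bovine serum; Compound: 50 nL DMSO compound solution per well; Schedule: 3 h host attachment, then at least 90 h co-culture; Detection: luminescent β-galactosidase signal after 60 min lysis.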
# AI-2 QS modul: modulates the Vibrio harveyi AI-2 quorum sensing system | activity change, % at 7.5 µM | hit rate 0.4% among 300,000 | Vibrio harveyi JMH597 AI-2 luminescence/OD600 ratio, 9 h; stronger effect = lower value; strain lacks LuxN and CqsS sensors; 0 = neutral-control median; in the data active = activity change below about -75%, passing the limit was not always enough;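 also: luminescence divided by OD600 gain over 9 h not by final OD600 alone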
# CendR NRP1 mod: alters CendR peptide binding to human NRP-1; FAM-RPARPAR peptide binding to NRP-1, fluorescence polarization; inhibition, % at 25 µM; hit rate 0.85% among 360,000; AID 602438;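 active = inhibition or corrected inhibition above about 18%, plus a signal ratio from 0.5 to 1.5, limit read from the data, passing the limit was not always enough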
# Target sequence (O14786 whole entry, looked up): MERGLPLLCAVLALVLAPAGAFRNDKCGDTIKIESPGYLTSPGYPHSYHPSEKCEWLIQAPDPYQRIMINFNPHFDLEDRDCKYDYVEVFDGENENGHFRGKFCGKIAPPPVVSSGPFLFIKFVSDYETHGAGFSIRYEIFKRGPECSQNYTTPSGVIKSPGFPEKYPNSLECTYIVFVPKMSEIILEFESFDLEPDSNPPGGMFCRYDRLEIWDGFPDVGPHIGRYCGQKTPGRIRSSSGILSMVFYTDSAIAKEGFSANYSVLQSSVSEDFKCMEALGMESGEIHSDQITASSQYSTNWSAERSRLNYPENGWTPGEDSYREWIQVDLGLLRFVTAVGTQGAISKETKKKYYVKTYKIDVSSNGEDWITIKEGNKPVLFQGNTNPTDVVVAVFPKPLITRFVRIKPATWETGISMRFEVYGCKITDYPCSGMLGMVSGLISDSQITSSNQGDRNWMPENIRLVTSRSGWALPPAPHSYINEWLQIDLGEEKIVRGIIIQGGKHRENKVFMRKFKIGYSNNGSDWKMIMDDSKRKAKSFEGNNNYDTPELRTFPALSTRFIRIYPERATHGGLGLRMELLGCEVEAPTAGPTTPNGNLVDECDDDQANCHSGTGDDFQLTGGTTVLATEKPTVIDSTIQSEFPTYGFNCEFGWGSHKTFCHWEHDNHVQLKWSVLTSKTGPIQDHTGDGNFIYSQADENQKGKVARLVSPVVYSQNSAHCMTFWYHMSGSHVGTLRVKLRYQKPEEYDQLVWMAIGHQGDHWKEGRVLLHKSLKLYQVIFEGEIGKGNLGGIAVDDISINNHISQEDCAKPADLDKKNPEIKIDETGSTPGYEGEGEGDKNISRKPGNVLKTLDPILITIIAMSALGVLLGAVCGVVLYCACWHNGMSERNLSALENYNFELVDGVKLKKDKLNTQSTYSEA
# V-ATPase pHluor: regulators of yeast V-ATPase proton transport | S. cerevisiae, pHLuorin cytosolic pH fluorescence | response, % at 10 µM | hit rate 0.37% among 350,000 | AID 504577; in the data active = response mostly above about 7.3%, no sharp cut-off; inactive = mostly below about 5.4%; also: actives read high
# Yeast superoxide: lowers age-related superoxide in aged yeast cells; S. cerevisiae aged cells, superoxide DHE fluorescence; stronger effect = lower value; superoxide response (% of plate mean), % at 10 µM; hit rate 0.18% among 330,000; AID 2690;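 active = superoxide response under a set limit, about three screen SD below normal, cut at about 65% in these data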;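 also: yeast aged for seven days with compound at 30 °C before DHE staining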
# Numbers stand for hits; 0 = inactive; - = no result shown.
SMILES,HIF act,T cruzi repl,AI-2 QS modul,CendR NRP1 mod,V-ATPase pHluor,Yeast superoxide
Clc1ccc(Cl)c(OCCCCN2CCCCC2)c1,0,0,0,0,0,0
N/C(=N\OC(=O)Cc1ccc(-c2ccccc2)cc1)c1ccccn1,0,0,0,0,0,0
CCC(C)(NC=O)C(=O)Nc1c(C)cccc1C (stereo unspecified),0,0,0,25.8,0,0
O=C(NC1CC1)c1ccc(S(=O)(=O)NCC2CCCCC2)cc1,0,0,0,0,0,0
Cc1cc(Cl)ccc1C(=O)C1CCCN(C(=O)CCn2cnnn2)C1 (stereo unspecified),0,0,0,0,0,0
CCOc1ccc(CN2CCC(n3nccc3NC(=O)c3ccccc3OC)CC2)cc1,0,62,0,0,0,0
COc1ccccc1CNc1nc(-c2cc(C)n(C)c2C)cs1,-,-,-,0,0,-
O=C(Nc1cccc2c1C(=O)NC2=O)c1ccc(N2C(=O)CCC2=O)cc1,0,0,0,0,0,0
CC(CN1CCCCC1)OC(=O)c1ccc(Cl)cc1Cl (stereo unspecified),0,0,0,22,-,0
N#C/C(=C\c1c(Cl)cccc1Cl)c1nn(-c2ccccc2)c(-n2cccc2)c1C#N,0,59,0,0,0,0
Cc1nn(-c2ccccc2)c(N2CCCC2)c1/C=N/NC(=O)c1ccccc1O,0,0,0,0,0,0
Cc1ccc(OCc2ccc(C(=O)NCc3cccnc3)cc2)cc1C,0,0,0,0,-,0
Cc1nc(N)nc(N)c1/C=C/C(C)(C)c1ccc(Cl)cc1,0,60,-89,0,0,-
Cc1ccc(C)c(NC(=S)N2CCC(c3nc4ccccc4s3)CC2)c1,0,60,0,0,0,0
Cn1c(=O)c2[nH]c(CN3CCCCC3)nc2n(C)c1=O,-,-,-,0,0,-
COc1ccc(CCNC(=O)c2cc([C@@H](NC(=O)OC(C)(C)C)C(C)C)sc2N)cc1OC,-,-,-,0,-,-
Cc1ccc(NC2CCCN(C(=O)c3ccc4nccnc4c3)C2)cc1C (stereo unspecified),0,0,0,43.3,0,0
CCn1cc(CN2CCC(C(=O)Nc3cccc(-c4cscn4)c3)CC2)cn1,0,0,0,0,0,0
CCCCOP(=O)(c1ccc(N(C)C)cc1)C(O)c1cccnc1 (stereo unspecified),0,0,0,0,0,0
CCOCC(=O)Nc1cc(S(=O)(=O)N2CCOCC2)ccc1N1CCCCC1,0,0,0,0,0,0
NC(=O)c1c(N)sc(=S)n1-c1ccccc1,0,0,0,0,0,0
CCOC(=O)Nc1nnc(-c2cccc(OC)c2)s1,0,0,0,26,0,0
CCCCN1CC[C@H]2C=CC[C@@H](C(=O)NCc3ccc(OC)cc3)[C@H]2C1=O,0,0,0,20.9,0,0
COc1ccc(CN2C(=O)c3cccnc3C2=O)cc1S(=O)(=O)N(C)Cc1ccco1,0,0,0,0,0,0
COc1ccc(OC)c(NC(=S)N(CCc2c(C)[nH]c3ccc(C)cc23)Cc2cccs2)c1,0,0,0,0,0,0
SMILES,HIF act,T cruzi repl,AI-2 QS modul,CendR NRP1 mod,V-ATPase pHluor,Yeast superoxide
Cc1cc(NC(=O)CCC(=O)N(c2ccccc2)C(C(=O)NC2CCCC2)c2cccs2)no1 (stereo unspecified),0,0,0,20.0,0,0
CC1=C/C(=C(\c2cc(C)c(O)c(Br)c2)c2ccccc2S(=O)(=O)O)C=C(Br)C1=O,0,0,0,46,0,0
O=C(NCc1cccs1)c1cc(-c2ccncc2)nc2ccc(Br)cc12,0,55,0,-,-,0
O=C(NCCN1CCC(n2c(=O)[nH]c3ccccc32)CC1)c1ccc(F)cc1,-,-,-,0,-,-
COc1cccc(/C=N/Nc2ncnc3c2ncn3Cc2ccccc2)c1O,68,0,0,0,0,0
Cc1c(CCOC(=O)c2cc([N+](=O)[O-])cc([N+](=O)[O-])c2)sc[n+]1CC(=O)c1ccccc1,0,69.4,0,0,0,0
COc1ccc(CN2CCCC(C(=O)Nc3cccc(-n4cccn4)c3)C2)cc1 (stereo unspecified),0,0,0,0,0,0
CCN1c2ccccc2N(C)C1(C)c1ccccc1 (stereo unspecified),-,-,-,0,0,0
Cc1cc(C)c(NS(=O)(=O)c2ccccc2)c(C)c1,-,-,-,0,0,-
O=C(COc1ccccc1)N(Cc1cccc(F)c1)C1CCS(=O)(=O)C1 (stereo unspecified),18,0,0,0,0,0

# Source: PubChem (several laboratories)
